Here are results for 6 compounds from ChEMBL document CHEMBL1142097, “EthA, a common activator of thiocarbamide-containing drugs acting on different mycobacterial targets” (Antimicrob Agents Chemother, 2007).

For data set [1], the system named is Mycobacterium tuberculosis variant bovis BCG. Put plainly: Antimycobacterial activity against Mycobacterium bovis BCG Pasteur with pMV261 vector. The class given is functional. The gist of the method: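 Agar MIC on Middlebrook 7H9 or 7H11 with OADC (ADC substituted for isoxyl-type drugs) plus graded drug levels; serial 10-fold dilutions of actively growing culture plated, incubated 37°C for 10–14 days; MIC = lowest concentration blocking 99% of growth. Recombinant Pasteur strains selected with 25 μg/ml kanamycin; ethR::hyg mutant carries a hygromycin-marked transposon in ethR.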

Data set [2] can be described thus: Drug metabolizing activity of Mycobacterium bovis BCG recombinant ethA expressed in Escherichia coli. The class given is ADME. To be noted: mycobacterium tuberculosis variant bovis bcg. The gist of the method: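 N-terminal His6-tagged EthA expressed in E. coli (1 mM IPTG, 22°C, 24 h), Ni2+ affinity-purified with bound FAD. Drug incubated at 37°C for 1 h in 50 mM Tris-HCl pH 7.4, 100 mM KCl, 200 μg/ml BSA, 4 mM NADPH, 8 μg EthA.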

SMILES strings stand for the structures. ≈ marks a conversion by molar mass, not a printed value.

One may read the MIC as the lowest concentration found to suppress growth. High values mean a less susceptible organism, low ones a more susceptible organism. The compound `CC(=O)Nc1ccc(/C=N/NC(N)=S)cc1` [AMITHIOZONE] had a minimum inhibitory concentration (MIC) in data set [1] of 0.5 µg/mL (≈ 2.12 µM).
On the same count and under the same terms, the figure for `NC(=S)N/N=C/c1cccnc1` [NICOTHIAZONE] is 10 µg/mL (≈ 55.5 µM).
`CC(C)CCSc1ccc(NC(=S)Nc2ccc(SCCC(C)C)cc2)cc1`: in data set [2], the Activity stood at 7.37 µmol/min/mg. The MIC in data set [1] was 40 µg/mL (≈ 92.4 µM).
The corresponding values for `CC(C)CCOc1ccc(NC(=S)Nc2ccc(OCCC(C)C)cc2)cc1` [TIOCARLIDE] are 7.56 µmol/min/mg and 0.25 µg/mL (≈ 0.624 µM).
Consider `CCc1cc(C(N)=S)ccn1` [ETHIONAMIDE], for which the MIC in data set [1] is 2 µg/mL (≈ 12 µM).
The same measure, in the same setting: the figure for `COc1ccc(/C(C)=N/NC(N)=S)cc1` is 0.25 µg/mL (≈ 1.12 µM).
